According to ChEMBL document CHEMBL2040758, “Synthesis and antitumor activity of novel quinazoline derivatives containing thiosemicarbazide moiety” (Eur J Med Chem, 2012):

Legend:
Type in all cases: functional, cell-based
[1] = test system: MGC-803; test: Cytotoxicity against human MGC803 cells after 72 hrs by MTT assay; settings: MGC-803, 72 h
Method in brief: (§1)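 Log-phase cells: KB, CNE2, MGC-803 and GLC-82 grown in RPMI 1640 + 10% fetal calf serum; MCF-7 in DMEM + 10% fetal calf serum. Seeded at 1.5×10⁴ cells/mL (KB), 2.0×10⁴ (CNE2, MGC-803, GLC-82) or 2.5×10⁴ (MCF-7), 37 °C, 5% CO₂, 24 h. Compound exposure 72 h, 37 °C. MTT (5 mg/mL saline stock) 3 h. A570, reference 655 nm. IC₅₀ versus untreated control, ≥3 experiments.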

[2] = test system: MCF7; test: Cytotoxicity against human MCF7 cells after 72 hrs by MTT assay; settings: MCF7, 72 h; method in brief: as §1
[3] = test system: KB; test: Cytotoxicity against human KB cells after 72 hrs by MTT assay; method in brief: as §1
[4] = Cytotoxicity against human GLC82 cells after 72 hrs by MTT assay; settings: GLC82, 72 h; method in brief: as §1
[5] = Cytotoxicity against human CNE2 cells after 72 hrs by MTT assay; settings: CNE-2, 72 h; method in brief: as §1

Row | Structure (SMILES) | IC50 [1] [µM] | IC50 [2] [µM] | IC50 [3] [µM] | IC50 [4] [µM] | IC50 [5] [µM]
1 | COc1cc2ncnc(NNC(=S)NC(=O)c3ccc(Cl)cc3)c2cc1OC | 3.71 | 8.94 | 4.59 | 9.62 | 7.53
2 | COc1cc2ncnc(NNC(=S)NC(=O)c3ccccc3OC)c2cc1OC | 1.59 | 8.8 | 3.85 | 16 | 8.41
3 | COc1cc2ncnc(NNC(=S)NC(=O)c3ccccc3C)c2cc1OC | 11.1 | 19.3 | 11.4 | 21.5 | 10.5
4 | COc1cc2ncnc(NNC(=S)NC(=O)c3ccc(C)cc3)c2cc1OC | 19.7 | 22.3 | 24.2 | 29.9 | 33.3
5 | O=C(NC(=S)NNc1ncnc2ccccc12)c1ccccc1 | 6.99 | 5.96 | 2.33 | 8.37 | 1.49
6 | O=C(NC(=S)NNc1ncnc2ccccc12)c1ccccc1Cl | 9.14 | 10.5 | 7.71 | 10.8 | 6.09
7 | O=C(NC(=S)NNc1ncnc2ccccc12)c1cccc(Cl)c1 | 4.54 | 3.54 | 4.74 | 3.24 | 2.92
8 | O=C(NC(=S)NNc1ncnc2ccccc12)c1ccc(Cl)cc1 | 1.86 | 5.96 | 3.94 | 6.68 | 1.53
9 | O=C(NC(=S)NNc1ncnc2ccccc12)c1ccccc1F | 5.01 | 5.02 | 2.51 | 6.46 | 4.61
10 | O=C(NC(=S)NNc1ncnc2ccccc12)c1ccc(F)cc1 | 3.6 | 4.59 | 1.87 | 6.07 | 2.84
11 | O=C(NC(=S)NNc1ncnc2ccccc12)c1ccc(C(F)(F)F)cc1 | 10.6 | 8.05 | 7.92 | 12.2 | 22.5
12 | COc1ccccc1C(=O)NC(=S)NNc1ncnc2ccccc12 | 14.3 | 8.7 | > 50 | 9.5 | 15.7
13 | Cc1ccccc1C(=O)NC(=S)NNc1ncnc2ccccc12 | 4.24 | 16.5 | 2.77 | 13.2 | 5.46
14 | Cc1ccc(C(=O)NC(=S)NNc2ncnc3ccccc23)cc1 | 3.76 | 7.82 | 10.1 | 11.2 | 17.2
15 | COc1cc2ncnc(NNC(=S)NC(=O)c3ccccc3)c2cc1OC | 3.05 | 6.99 | 3.77 | 6.55 | 8.18
16 | COc1cc2ncnc(NNC(=S)NC(=O)c3ccccc3Cl)c2cc1OC | 6.44 | 23.1 | 3.56 | 10 | 9.67
17 | COc1cc2ncnc(NNC(=S)NC(=O)c3cccc(Cl)c3)c2cc1OC | 4.06 | 11.5 | 4.83 | 8.37 | 7.46
18 | COc1cc2ncnc(NNC(=S)NC(=O)c3ccccc3F)c2cc1OC | 2.39 | 8.5 | 4.07 | 8.64 | 12.7
19 | COc1cc2ncnc(NNC(=S)NC(=O)c3ccc(F)cc3)c2cc1OC | 8.3 | 25.8 | 4.53 | 15.3 | 16.1
20 | COc1cc2ncnc(NNC(=S)NC(=O)c3ccc(C(F)(F)F)cc3)c2cc1OC | 9.28 | 16.8 | 8.84 | 16.5 | 16.5
21 | O=c1[nH]cc(F)c(=O)[nH]1 [FLUOROURACIL] | 18.5 | 14.2 | 8.28 | 17.4 | 15.1
